ChEMBL document CHEMBL3632543, “Structural Dissection of Crotalicidin, a Rattlesnake Venom Cathelicidin, Retrieves a Fragment with Antimicrobial and Antitumor Activity” (J Med Chem, 2015)
Converted amounts (≈) assume the structure as drawn. The source made the active and inactive calls. The rule behind the calls is not given here. Where a SMILES comes first, the peptide text is derived from it.

Columns and labels:
[1] = tested on: Staphylococcus aureus; assay: Antibacterial activity against clinical isolate Staphylococcus aureus by microdilution method; format: functional
Summary of the method: (§1)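 Strains subcultured at least twice on sheep blood agar and incubated 24 h before testing; inoculum made by direct suspension in saline to 0.5 McFarland turbidity. MIC determined by broth microdilution in Mueller–Hinton broth following CLSI guidelines; gentamicin run as control antibiotic.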

[2] = tested on: Pseudomonas aeruginosa; assay: Antibacterial activity against Pseudomonas aeruginosa ATCC 27853 by microdilution method; format: functional; summary of the method: as §1
[3] = tested on: Escherichia coli; assay: Antibacterial activity against clinical isolate Escherichia coli by microdilution method; format: functional; summary of the method: as §1
[4] = tested on: Staphylococcus aureus; assay: Antibacterial activity against Staphylococcus aureus ATCC 29213 by microdilution method; format: functional; summary of the method: as §1
[5] = tested on: Enterococcus faecalis; assay: Antibacterial activity against Enterococcus faecalis ATCC 29212 by microdilution method; format: functional; summary of the method: as §1
[6] = tested on: Acinetobacter baumannii; assay: Antibacterial activity against clinical isolate Acinetobacter baumannii by microdilution method; format: functional
Summary of the method: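 A. baumannii clinical isolate subcultured at least twice on sheep blood agar, 24 h incubation before testing; saline suspension adjusted to 0.5 McFarland. Broth microdilution MIC in Mueller–Hinton broth per CLSI; gentamicin as control antibiotic.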

[7] = tested on: Pseudomonas aeruginosa; assay: Antibacterial activity against clinical isolate Pseudomonas aeruginosa by microdilution method; format: functional; summary of the method: as §1
[8] = tested on: Streptococcus pyogenes; assay: Antibacterial activity against clinical isolate Streptococcus pyogenes by microdilution method; format: functional
Summary of the method: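 S. pyogenes isolate subcultured twice on sheep blood agar, incubated 24 h, suspended in saline to 0.5 McFarland. MIC by CLSI broth microdilution in Mueller–Hinton broth supplemented with 5% lysed horse blood; gentamicin control.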

[9] = tested on: Enterococcus faecalis; assay: Antibacterial activity against clinical isolate Enterococcus faecalis by microdilution method; format: functional; summary of the method: as §1
[10] = tested on: Klebsiella pneumoniae; assay: Antibacterial activity against clinical isolate Klebsiella pneumoniae by microdilution method; format: functional; summary of the method: as §1
[11] = tested on: Escherichia coli; assay: Antibacterial activity against Escherichia coli ATCC 25922 by microdilution method; format: functional; summary of the method: as §1
[12] = Cytotoxicity against human HeLaS3 cells after 4 hrs by cell titer blue dye assay; format: functional, cell-based; conditions: HeLa S3, 4 h
Summary of the method: (§2)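 Tumor cells cultured in DMEM with 10% FBS, 37 °C, 5% CO2, kept at 10^5–10^6 cells/mL. About 60 000 cells mixed with 2-fold serial peptide dilutions (final 0.1–100 μM) in DMEM with 2% FBS for 30 min at 37 °C. About 10 000 treated cells per well then got Cell Titer Blue; fluorescence (ex 530, em 590 nm) read 4 and 24 h after dye addition. Viability relative to medium-only controls; triplicate.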

[13] = tested on: Jurkat E6.1; assay: Cytotoxicity against human Jurkat E6-1 cells after 4 hrs by cell titer blue dye assay; format: functional, cell-based
Summary of the method: (§3)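 Suspension cells (~60 000) were mixed with 2-fold peptide dilutions (0.1–100 μM final) in DMEM/2% FBS, 30 min at 37 °C, 5% CO2. ~10 000 cells per well then received Cell Titer Blue. Resorufin fluorescence (ex 530/em 590 nm) was read at 4 and 24 h; viability relative to medium-only controls; triplicate.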

[14] = tested on: HL-60; assay: Cytotoxicity against human HL60 cells after 4 hrs by cell titer blue dye assay; format: functional, cell-based; summary of the method: as §3
[15] = tested on: THP-1; assay: Cytotoxicity against human THP1 cells after 24 hrs by cell titer blue dye assay; format: functional, cell-based; summary of the method: as §2
[16] = Half life in human serum at 1 mM incubated for 24 hrs by LC-MS analysis; format: ADME, cell-free
Summary of the method: (§4)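 Human serum combined with equal volume of 1 mM aqueous peptide stock, incubated 24 h at 37 °C with gentle swirling. Aliquots taken at 0, 1, 5, 10, 30, 120, 360 and 1440 min, quenched with 15% trichloroacetic acid for 30 min at 4 °C, and centrifuged to remove serum proteins. Remaining peptide followed by LC-MS.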

[17] = Cytotoxicity against human 1BR3G cells assessed as reduction of cell viability at 100 uM after 4 hrs by cell titer blue dye assay; format: cell-based
Summary of the method: (§5)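 1BR3G human fibroblasts grown in DMEM with 10% FBS at 37 °C, 5% CO2; 5000 cells/well seeded for 24 h, then medium swapped for DMEM with 2% FBS holding 2-fold serial peptide dilutions (final 0.1–100 μM). After 30 min, Cell Titer Blue added; fluorescence (ex 530, em 590 nm) read 4 and 24 h after dye addition. Viability relative to 2% FBS medium-only controls; triplicate.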

[18] = tested on: HL-60; assay: Cytotoxicity against human HL60 cells after 24 hrs by cell titer blue dye assay; format: functional, cell-based; summary of the method: as §3
[19] = tested on: U-937; assay: Cytotoxicity against human U937 cells after 4 hrs by cell titer blue dye assay; format: functional, cell-based; conditions: for IC50: U-937, 4 h; summary of the method: as §2
[20] = tested on: Jurkat E6.1; assay: Cytotoxicity against human Jurkat E6-1 cells after 24 hrs by cell titer blue dye assay; format: functional, cell-based; summary of the method: as §3
[21] = tested on: THP-1; assay: Cytotoxicity against human THP1 cells after 4 hrs by cell titer blue dye assay; format: functional, cell-based; conditions: for IC50: THP-1, 4 h; summary of the method: as §2
[22] = tested on: U-937; assay: Cytotoxicity against human U937 cells after 24 hrs by cell titer blue dye assay; format: functional, cell-based; summary of the method: as §2
[23] = Cytotoxicity against human 1BR3G cells assessed as reduction of cell viability at 100 uM after 24 hrs by cell titer blue dye assay; format: cell-based; summary of the method: as §5
[24] = Drug degradation in human serum at 1 mM after 24 hrs by LC-MS analysis; format: ADME, cell-free; conditions: read-out: Drug degradation; summary of the method: as §4
[25] = Toxicity in human erythrocytes assessed as induction of hemolysis up to 400 uM incubated for 30 mins by microplate reader assay; format: cell-based, Erythrocyte; conditions: read-out: Activity
Summary of the method: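 Fresh human blood collected in EDTA; erythrocytes washed three times in PBS. Mixed 1:1 with 2-fold serial peptide dilutions to final 4% (v/v) cells and 0.1–400 μM peptide. Incubated 30 min at 37 °C with gentle agitation, then centrifuged; supernatant A540 measured. Percent hemolysis scaled between untreated cells and 1% Triton X-100; triplicate.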

[26] = tested on: HeLa S3; assay: Cytotoxicity against human HeLaS3 cells after 24 hrs by cell titer blue dye assay; format: functional, cell-based; summary of the method: as §2
[27] = Cytotoxicity against human 1BR3G cells after 4 hrs by cell titer blue dye assay; format: cell-based
Summary of the method: (§6)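 1BR3G fibroblasts grown in DMEM/10% FBS, seeded 5000 cells/well, incubated 24 h at 37 °C, then medium swapped for 2% FBS medium with 2-fold peptide dilutions (0.1–100 μM final). After 30 min, Cell Titer Blue dye was added; fluorescence (ex 530/em 590 nm) read 4 and 24 h later. Viability relative to untreated medium controls; triplicate.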

[28] = Toxicity in human erythrocytes assessed as induction of hemolysis at 100 uM incubated for 30 mins by microplate reader assay; format: cell-based, Erythrocyte; conditions: read-out: Activity
Summary of the method: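 Fresh human blood erythrocytes, PBS-washed, were incubated as a 4% (v/v) final suspension with peptide (0.1–400 μM final) for 30 min at 37 °C with gentle agitation. After centrifugation, hemoglobin in the supernatant was read at A540. Percent hemolysis was calculated against 1% Triton X-100 (positive) and untreated cells; triplicate.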

[29] = Cytotoxicity against human 1BR3G cells after 24 hrs by cell titer blue dye assay; format: cell-based; summary of the method: as §6
[30] = Metabolic stability in human serum assessed as compound remaining at 1 mM after 24 hrs by LC-MS analysis; format: ADME, cell-free; conditions: read-out: Stability; summary of the method: as §4

| Molecule | MIC [1] [µM] | MIC [2] [µM] | MIC [3] [µM] | MIC [4] [µM] | MIC [5] [µM] | MIC [6] [µM] | MIC [7] [µM] | MIC [8] [µM] | MIC [9] [µM] | MIC [10] [µM] | MIC [11] [µM] | IC50 [12] [µM] | Activity [15] | half-life at 1000 µM [16] [h] | Activity [17] [%] | Activity [18] | Activity [20] | Activity [22] | hemolysis at 0.5 h [25] [%] | Activity [26] | further results |
| --- | --- | --- | --- | --- | --- | --- | --- | --- | --- | --- | --- | --- | --- | --- | --- | --- | --- | --- | --- | --- | --- |
| GENTAMICIN | 0.5 | 2.1 | 34 | 0.5 | 17 | 17 | 17 | 17 | 34 | 4.2 | 1 | – | – | – | – | – | – | – | – | – | – |
| CC(C)[C@H](NC(=O)[C@H](CO)NC(=O)[C@H](CCCCN)NC(=O)[C@H](CCCCN)NC(=O)[C@@H](NC(=O)[C@H](CCCCN)NC(=O)[C@H](CCCCN)NC(=O)[C@H](Cc1ccccc1)NC(=O)[C@H](Cc1ccccc1)NC(=O)[C@H](CCCCN)NC(=O)[C@H](CCCCN)NC(=O)[C@H](Cc1ccccc1)NC(=O)[C@H](CCCNC(=N)N)NC(=O)[C@@H](N)CCCCN)C(C)C)C(N)=O (H-KRFKKFFKKVKKSV-NH2) | 71 (≈ 128 µg/mL) | 71 (≈ 128 µg/mL) | 71 (≈ 128 µg/mL) | 71 (≈ 128 µg/mL) | 71 (≈ 128 µg/mL) | 71 (≈ 128 µg/mL) | 71 (≈ 128 µg/mL) | 36 (≈ 64.7 µg/mL) | 71 (≈ 128 µg/mL) | 71 (≈ 128 µg/mL) | 71 (≈ 128 µg/mL) | > 10 | inactive | 0.35 | 20 | inactive | inactive | inactive | 7 | Active | Activity [13]: inactive; Activity [14]: inactive; Activity [19]: inactive; Activity [21]: inactive; Activity [23]: Non-toxic; metabolised at 24 h, 1000 µM [24]: 100% |
| CC[C@H](C)[C@H](NC(=O)[C@H](CCCCN)NC(=O)[C@H](CCCCN)NC(=O)[C@H](CC(C)C)NC(=O)[C@H](CCCNC(=N)N)NC(=O)[C@H](CCCCN)NC(=O)[C@H](CCCCN)NC(=O)[C@@H](NC(=O)[C@H](CO)NC(=O)[C@H](CCCCN)NC(=O)[C@H](CCCCN)NC(=O)[C@@H](NC(=O)[C@H](CCCCN)NC(=O)[C@H](CCCCN)NC(=O)[C@H](Cc1ccccc1)NC(=O)[C@H](Cc1ccccc1)NC(=O)[C@H](CCCCN)NC(=O)[C@H](CCCCN)NC(=O)[C@H](Cc1ccccc1)NC(=O)[C@H](CCCNC(=N)N)NC(=O)[C@@H](N)CCCCN)C(C)C)C(C)C)C(=O)N[C@@H](Cc1ccccc1)C(=O)N[C@@H](CCCCN)C(=O)N[C@@H](CCCCN)C(=O)N1CCC[C@H]1C(=O)N[C@@H](CCSC)C(=O)N[C@H](C(=O)N[C@H](C(=O)NCC(=O)N[C@H](C(=O)N[C@H](C(=O)N[C@H](C(=O)N1CCC[C@H]1C(=O)N[C@@H](Cc1ccccc1)C(N)=O)[C@@H](C)CC)[C@H](C)O)C(C)C)[C@@H](C)CC)C(C)C | 7.7 (≈ 32 µg/mL) | 0.24 (≈ 0.996 µg/mL) | 3.8 (≈ 15.8 µg/mL) | 7.7 (≈ 32 µg/mL) | 7.7 (≈ 32 µg/mL) | 3.8 (≈ 15.8 µg/mL) | 3.8 (≈ 15.8 µg/mL) | 3.8 (≈ 15.8 µg/mL) | 31 (≈ 129 µg/mL) | 1.9 (≈ 7.89 µg/mL) | 0.06 (≈ 0.249 µg/mL) | < 1 | Active | 1.18 | – | Active | Active | Active | 33 | Active | IC50 ([13]; Jurkat E6.1, 4 h): > 12.5 µM; IC50 ([14]; HL-60, 4 h): > 12.5 µM; IC50 [19]: < 1 µM; IC50 [27]: 6.25 µM; IC50 [21]: 1.56 µM; hemolysis at 0.5 h, 100 µM [28]: 7%; Activity [29]: Toxic |
| CC[C@H](C)[C@H](NC(=O)[C@H](CCCCN)NC(=O)[C@H](CCCCN)NC(=O)[C@H](CC(C)C)NC(=O)[C@H](CCCNC(=N)N)NC(=O)[C@H](CCCCN)NC(=O)[C@@H](N)CCCCN)C(=O)N[C@@H](Cc1ccccc1)C(=O)N[C@@H](CCCCN)C(=O)N[C@@H](CCCCN)C(=O)N1CCC[C@H]1C(=O)N[C@@H](CCSC)C(=O)N[C@H](C(=O)N[C@H](C(=O)NCC(=O)N[C@H](C(=O)N[C@H](C(=O)N[C@H](C(=O)N1CCC[C@H]1C(=O)N[C@@H](Cc1ccccc1)C(N)=O)[C@@H](C)CC)[C@H](C)O)C(C)C)[C@@H](C)CC)C(C)C | 54 (≈ 128 µg/mL) | 27 (≈ 64 µg/mL) | 3.4 (≈ 8.06 µg/mL) | 54 (≈ 128 µg/mL) | 54 (≈ 128 µg/mL) | 1.7 (≈ 4.03 µg/mL) | 27 (≈ 64 µg/mL) | 3.4 (≈ 8.06 µg/mL) | 54 (≈ 128 µg/mL) | 3.4 (≈ 8.06 µg/mL) | 0.11 (≈ 0.261 µg/mL) | 1 | Active | 12.8 | 20 | – | – | Active | 7 | Active | IC50 [19]: 6.25 µM; remaining at 24 h, 1000 µM [30]: 10%; IC50 [21]: 25 µM; Activity [23]: Non-toxic |
